In ChEMBL document CHEMBL1148497 (Bioorg Med Chem Lett, 2006):

Legend:
HPAC = assay: Cytotoxicity against human HPAC cell line; assay type: functional, cell-based
Method in brief: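 Human pancreatic ductal carcinoma HPAC cells grown in 1:1 DMEM/Ham's F-12 with 10% FBS at 37 °C, seeded at 2 × 10^3 cells/well. After 24 h, compounds were added from DMSO stocks (final DMSO 0.1%) for 72 h. WST-1 was then added for 3 h at 37 °C and absorbance read at 450 nm.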

Mus musculus [1] = assay: Toxicity in BALB/c mouse at 0.5 mg/kg, ip; assay type: organism-based; parameters: dose 0.5 mg/kg, route intraperitoneal; settings: in vivo
Mus musculus [2] = assay: Hepatic toxicity in BALB/c mouse at 0.5 mg/kg, ip; assay type: organism-based; parameters: dose 0.5 mg/kg, route intraperitoneal; settings: in vivo

## CCC(=C/[C@H](C)C/C=C/C(C)=C/[C@@H](CO)C(=O)[C@@H](C)[C@H](O)[C@@H](C)C/C(C)=C/C(=O)O)/C=C/[C@H]1CC(C)=CC(=O)O1
HPAC
  IC50: 0.309 nM
Mus musculus [1]
  Activity: Non-toxic
Mus musculus [2]
  Activity: Non-toxic
